For series [1], the target named is T1, Protein cereblon/Fibroblast growth factor receptor 2 (Homo sapiens, UniProt P21802+Q96SW2). The series can be described thus: PROTAC activity at CRBN/FGFR2 in human KATO III stomach cancer cell line assessed as FGFR2 degradation measured for 6 hrs by immunoblot analysis. It is filed as cell-based. The procedure, abridged: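 KATO III cells treated for 6 h at the stated concentrations, added from 10 mM DMSO stocks (final DMSO below 0.5%). Cells were washed with PBS and lysed in 2× loading buffer, then run on SDS-PAGE and blotted to PVDF. Anti-FGFR2 was applied overnight at 4 °C, with ECL detection. FGFR2 was expressed as FGFR2/β-actin, normalized to DMSO-treated cells, from three independent biological experiments.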
Target sequence in this assay (P21802 22-821 limits assumed): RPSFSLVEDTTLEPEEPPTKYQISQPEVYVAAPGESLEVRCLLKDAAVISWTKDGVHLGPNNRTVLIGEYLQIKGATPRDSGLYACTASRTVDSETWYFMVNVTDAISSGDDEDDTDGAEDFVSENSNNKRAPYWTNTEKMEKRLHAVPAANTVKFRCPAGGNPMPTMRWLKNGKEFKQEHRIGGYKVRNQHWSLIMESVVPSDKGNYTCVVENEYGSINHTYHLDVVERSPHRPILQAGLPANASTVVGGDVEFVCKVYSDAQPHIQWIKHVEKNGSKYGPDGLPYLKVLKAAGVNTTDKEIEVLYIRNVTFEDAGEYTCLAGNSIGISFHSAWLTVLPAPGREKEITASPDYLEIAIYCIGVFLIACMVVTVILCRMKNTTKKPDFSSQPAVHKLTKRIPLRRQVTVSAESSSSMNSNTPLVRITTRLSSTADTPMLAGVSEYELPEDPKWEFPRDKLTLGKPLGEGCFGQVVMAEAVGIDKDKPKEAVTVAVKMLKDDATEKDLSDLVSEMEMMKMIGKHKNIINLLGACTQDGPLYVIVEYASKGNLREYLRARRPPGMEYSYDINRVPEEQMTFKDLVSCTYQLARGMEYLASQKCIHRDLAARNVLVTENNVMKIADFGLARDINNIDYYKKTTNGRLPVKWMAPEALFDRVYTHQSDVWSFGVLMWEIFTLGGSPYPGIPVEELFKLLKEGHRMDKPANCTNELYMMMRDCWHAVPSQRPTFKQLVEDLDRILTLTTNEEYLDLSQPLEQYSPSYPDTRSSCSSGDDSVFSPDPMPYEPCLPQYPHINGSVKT
Target sequence in this assay (Q96SW2 whole entry partner): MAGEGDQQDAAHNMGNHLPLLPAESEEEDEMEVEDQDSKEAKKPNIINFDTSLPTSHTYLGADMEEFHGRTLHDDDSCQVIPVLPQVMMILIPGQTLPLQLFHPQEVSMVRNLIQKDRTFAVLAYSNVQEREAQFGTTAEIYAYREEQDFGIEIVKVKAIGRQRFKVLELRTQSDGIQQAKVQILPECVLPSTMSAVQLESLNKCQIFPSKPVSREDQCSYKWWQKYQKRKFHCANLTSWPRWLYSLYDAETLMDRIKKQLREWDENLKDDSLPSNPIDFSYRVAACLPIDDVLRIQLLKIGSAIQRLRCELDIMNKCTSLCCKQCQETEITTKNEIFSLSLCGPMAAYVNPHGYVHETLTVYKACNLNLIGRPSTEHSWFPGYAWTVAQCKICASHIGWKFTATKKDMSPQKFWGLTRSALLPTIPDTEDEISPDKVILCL
On the technique in general: Immunoblotting shows a protein as a band on a membrane.

Series [2] in a line: Antiproliferative activity against human HEK293T cells assessed as reduction in cell viability measured for 72 hrs by celltiter-glo reagent based assay. The format is toxicity, HEK-293T. The procedure, abridged:
(§1)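 Cancer lines KATO III, SNU16, NCI-H716, NCI-H1975, MV-4-11 and HEK293T treated 72 h; antiproliferative IC50 given as mean ± s.d. from three independent biological experiments.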
(ATP-based viability assays read luminescence as a measure of living cells.)

For the next series, the system named is NCI-H1975. Kind of series: Antiproliferative activity against human NCI-H1975 cells assessed as reduction in cell viability measured for 72 hrs by celltiter-glo reagent based assay. It is filed as functional. The following applies: NCI-H1975, 72 h. The procedure, abridged:
as §1

The subject of series [3] is SNU-16. Kind of series: Antiproliferative activity against human SNU-16 cells assessed as reduction in cell viability measured for 72 hrs by celltiter-glo reagent based assay. The format is functional. The following applies: SNU-16, 72 h. The procedure, abridged:
as §1

The test system of the next series is MV4-11. The series can be described thus: Antiproliferative activity against human MV4-11 cells assessed as reduction in cell viability measured for 72 hrs by celltiter-glo reagent based assay. It is filed as functional. The following applies: MV4-11, 72 h. The procedure, abridged:
as §1

Another series has as its system NCI-H716. The series can be described thus: Antiproliferative activity against human NCI-H716 cells assessed as reduction in cell viability measured for 72 hrs by celltiter-glo reagent based assay. It is filed as functional. The following applies: NCI-H716, 72 h. The procedure, abridged:
as §1

Series [4] deals with KATO III stomach cancer cell line. Kind of series: Antiproliferative activity against human KATO III stomach cancer cell line assessed as reduction in cell viability measured for 72 hrs by celltiter-glo reagent based assay. The format is functional. The procedure, abridged: as §1
The nature of series [5]: Oral bioavailability in mouse at 10 mg/kg. The format is ADME, organism-based. The following applies: in vivo.
The target of series [6] is T1, Protein cereblon/Fibroblast growth factor receptor 2. Kind of series: PROTAC activity at CRBN/FGFR2 in human KATO III stomach cancer cell line assessed as FGFR2 degradation by measuring FGFR2 expression level at 15 uM measured for 6 hrs by Western blotting analysis. The format is cell-based.
Target sequence in this assay (P21802 22-821 limits assumed): as the sequence (P21802 22-821 limits assumed) above
Target sequence in this assay (Q96SW2 whole entry partner): as the sequence (Q96SW2 whole entry partner) above
For series [7] the target is unchanged. Kind of series: PROTAC activity at CRBN/FGFR2 in human KATO III stomach cancer cell line assessed as FGFR2 degradation by measuring FGFR2 expression level at 100 to 500 nM measured for 6 hrs by Western blotting analysis. The following applies: dose 100-500 nM. It is filed as cell-based. The procedure, abridged:
(§2)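 KATO III cells treated 6 h across 0.5–10,000 nM (DMSO stock, final DMSO below 0.5%); FGFR2 immunoblotted, quantified as FGFR2/β-actin ratio normalized to DMSO-treated cells, three independent biological experiments; DC50 and Dmax derived from the curve.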
Target sequence in this assay (P21802 22-821 limits assumed): as the sequence (P21802 22-821 limits assumed) above
Target sequence in this assay (Q96SW2 whole entry partner): as the sequence (Q96SW2 whole entry partner) above

The target is the same in series [8]. The series can be described thus: PROTAC activity at CRBN/FGFR2 in human KATO III stomach cancer cell line assessed as FGFR2 degradation by measuring FGFR2 expression level at 500 nM measured for 6 hrs by Western blotting analysis relative to control. It is filed as cell-based. The procedure, abridged: as §2
Target sequence in this assay (P21802 22-821 limits assumed): as the sequence (P21802 22-821 limits assumed) above
Target sequence in this assay (Q96SW2 whole entry partner): as the sequence (Q96SW2 whole entry partner) above
For series [9] the target is unchanged. Kind of series: PROTAC activity at CRBN/FGFR2 in human KATO III stomach cancer cell line assessed as FGFR2 degradation by measuring FGFR2 expression level measured for 6 hrs by Western blotting analysis. It is filed as cell-based. The procedure, abridged:
as §2
Target sequence in this assay (P21802 whole entry): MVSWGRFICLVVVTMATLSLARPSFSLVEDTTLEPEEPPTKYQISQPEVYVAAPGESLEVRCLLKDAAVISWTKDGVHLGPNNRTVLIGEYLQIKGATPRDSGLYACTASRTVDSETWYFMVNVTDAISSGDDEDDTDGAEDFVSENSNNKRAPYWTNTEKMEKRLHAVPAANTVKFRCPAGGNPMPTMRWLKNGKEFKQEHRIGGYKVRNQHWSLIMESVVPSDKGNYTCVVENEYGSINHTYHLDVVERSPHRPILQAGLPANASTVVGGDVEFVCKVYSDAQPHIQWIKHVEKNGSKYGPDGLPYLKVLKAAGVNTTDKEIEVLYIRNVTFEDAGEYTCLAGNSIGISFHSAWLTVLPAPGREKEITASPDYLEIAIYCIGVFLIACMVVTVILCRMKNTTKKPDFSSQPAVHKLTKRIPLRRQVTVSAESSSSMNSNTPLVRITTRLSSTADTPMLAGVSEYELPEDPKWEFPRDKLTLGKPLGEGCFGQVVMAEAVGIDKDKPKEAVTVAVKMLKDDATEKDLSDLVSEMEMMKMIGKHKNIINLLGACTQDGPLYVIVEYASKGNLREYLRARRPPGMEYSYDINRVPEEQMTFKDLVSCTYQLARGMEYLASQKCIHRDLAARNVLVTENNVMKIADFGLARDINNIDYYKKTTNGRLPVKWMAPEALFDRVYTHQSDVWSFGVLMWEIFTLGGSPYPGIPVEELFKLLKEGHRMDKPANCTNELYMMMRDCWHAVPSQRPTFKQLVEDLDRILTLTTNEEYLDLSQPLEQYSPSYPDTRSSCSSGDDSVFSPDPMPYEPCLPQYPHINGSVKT
Target sequence in this assay (Q96SW2 whole entry): as the sequence (Q96SW2 whole entry partner) above

Series [10] has as its system SNU-16. The series can be described thus: Antitumor activity against human SNU-16 cells xenografted in BALB/c nude mouse assessed as tumor growth inhibition at 20 mg/kg, po administered for 15 days and measured on day 2. The format is functional. The following applies: SNU-16, 48 h, time 2 day, read-out: TGI. The procedure, abridged:
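Female BALB/c nude mice, 5 weeks old (20–22 g), s.c. right-flank SNU-16 implants, randomized by body weight into groups (n = 5) once tumours reached 50–100 mm3. Dosing 20 mg/kg/day intragastric in 0.5% CMC-Na for 15 d; vehicle controls. Tumour width and length measured every 2 days; tumours harvested 4 h after last dose and lysates immunoblotted for pFGFR, FGFR2, pPLCγ, pErk.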
(In general: In xenograft studies the graft and the host belong to different species.)

Active and inactive are the calls of the source. The calls are words filed in the database; no cut-off is given here. Where only a bound is given, the exact number is not on record here.

As to `COc1cc(OC)c(Cl)c(NC(=O)N(C)c2cc(Nc3ccc(N4CCN(C(=O)C5CCN(c6ccc7c(c6)C(=O)N(C6CCC(=O)N(C)C6=O)C7=O)CC5)CC4)cc3)ncn2)c1Cl` (centres undefined), the outcome in series [1] was inactive. For the same molecule, the IC50 at 72 h in series [2] was over 10 µM. The IC50 in the series with NCI-H1975 was over 10 µM; with SNU-16 [3], 0.108 µM; in the series on MV4-11, over 10 µM; in the series on NCI-H716, 0.0995 µM; in series [4], 0.497 µM.
Molecule `COc1cc(OC)c(Cl)c(NC(=O)N(C)c2cc(Nc3ccc(N4CCN(CC(=O)N[C@H](C(=O)N5C[C@H](O)C[C@H]5C(=O)N[C@@H](C)c5ccc(-c6scnc6C)cc5)C(C)(C)C)CC4)cc3)ncn2)c1Cl` showed a bioavailability in [5] of 0.2%.
Regarding `COc1cc(OC)c(Cl)c(NC(=O)N(C)c2cc(Nc3ccc(N4CCN(CC(=O)NCCOCCOCCNC(=O)C5CCN(c6ccc7c(c6)C(=O)N(C6CCC(=O)NC6=O)C7=O)CC5)CC4)cc3)ncn2)c1Cl` (centres undefined), in series [6], the outcome was inactive.
For `COc1cc(OC)c(Cl)c(NC(=O)N(C)c2cc(Nc3ccc(N4CCN(C(=O)CCCCCCCCCCCNc5cccc6c5C(=O)N(C5CCC(=O)NC5=O)C6=O)CC4)cc3)ncn2)c1Cl` (centres undefined), the result in series [7] was inactive.
As for `COc1cc(OC)c(Cl)c(NC(=O)N(C)c2cc(Nc3ccc(N4CCN(CC(=O)NCCCCCNc5cccc6c5C(=O)N(C5CCC(=O)NC5=O)C6=O)CC4)cc3)ncn2)c1Cl` (centres undefined), the figures for the Activity in series [8] and in series [8] (DEGRADER) were 66% and 20%, respectively. In addition, in series [9], the DC50 is 0.0415 µM.
Regarding `COc1cc(OC)c(Cl)c(NC(=O)N(C)c2cc(Nc3ccc(N4CCN(CC(=O)NCCNc5cccc6c5C(=O)N(C5CCC(=O)NC5=O)C6=O)CC4)cc3)ncn2)c1Cl` (centres undefined), the outcome in [7] was inactive.
Turning to `COc1cc(OC)c(Cl)c(NC(=O)N(C)c2cc(Nc3ccc(N4CCN(C(=O)CCCCCCCNc5cccc6c5C(=O)N(C5CCC(=O)NC5=O)C6=O)CC4)cc3)ncn2)c1Cl` (centres undefined), in series [8] (DEGRADER), the Activity amounted to 40%.
`CCN1CCN(c2ccc(Nc3cc(N(C)C(=O)Nc4c(Cl)c(OC)cc(OC)c4Cl)ncn3)cc2)CC1` [INFIGRATINIB]: in the series on SNU-16 [10], the inhibition in vivo at 20 mg/kg stood at 53.7%. Moreover, the IC50 is 0.0954 µM in the series with SNU-16 [3], 0.0659 µM with NCI-H716 and 0.0603 µM in [4].

As a reminder, the IC50 is the concentration needed to halve the response being measured. What is called bioavailability is the share of a dose that reaches the circulation, judged against a reference dose that is usually intravenous. High values mean good availability, low ones poor availability. Usually DC50 stands for the midpoint of the concentration-degradation curve.

The record behind these values is ChEMBL document CHEMBL5338796, “Discovery of a Selective and Orally Bioavailable FGFR2 Degrader for Treating Gastric Cancer” (J Med Chem, 2023).
